Assay results reported in ChEMBL document CHEMBL4118021, “Studies of TAK1-centered polypharmacology with novel covalent TAK1 inhibitors” (Bioorg Med Chem, 2017).
Each block holds one compound with its values, some of them ahead of it. The source made the active and inactive calls. No cut-off for these calls is given here.

Assays:
[1] = molecular target: Dual specificity mitogen-activated protein kinase kinase 2 (Homo sapiens) (UniProt P36507); test: Inhibition of full length human MEK2 (1 to 400 residues) expressed in mammalian expression system assessed as enzyme activity at 1 uM by KINOMEScan assay relative to control; design: scale not given: the % may be the effect or the level left
Method in brief: (§1)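 In vitro ATP-site competition binding assay (KinomeScan) across a panel of 456 kinases. Compound was tested at 1 and 10 μM. The read-out is the binding inhibition score relative to control.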

[2] = molecular target: Cyclin-dependent kinase-like 2 (Homo sapiens) (UniProt Q92772); test: Inhibition of human CDKL2 (1 to 327 residues) expressed in bacterial expression system assessed as enzyme activity at 10 uM by KINOMEScan assay relative to control; design: scale not given: the % may be the effect or the level left; method in brief: as §1
[3] = molecular target: Phosphatidylinositol 3-kinase catalytic subunit type 3 (Homo sapiens) (UniProt Q8NEB9); test: Binding affinity to PIK3C3 in human NCI-H358 cells at 1 uM by mass spectrometry based pull down assay; type: cell-based
[4] = molecular target: Delta-1-pyrroline-5-carboxylate synthase (Homo sapiens) (UniProt P54886); test: Binding affinity to ALDH18A1 in human NCI-H23 cells at 1 uM by mass spectrometry based pull down assay; type: cell-based
Method in brief: (§2)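 NCI-H23 or NCI-H358 cells were grown and lysed. Lysates were incubated overnight at 4 °C with 1 μM biotinylated covalent probe or DMSO, then pulled down on streptavidin beads. Proteins were run on polyacrylamide gels and stained with Coomassie. Bands were excised, digested and identified by mass spectrometry.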

[5] = molecular target: MOB kinase activator 1B (Homo sapiens) (UniProt Q7L9L4); test: Binding affinity to MOB1B in human NCI-H23 cells at 1 uM by mass spectrometry based pull down assay; type: cell-based
[6] = molecular target: Glutamate--cysteine ligase catalytic subunit (Homo sapiens) (UniProt P48506); test: Binding affinity to GCLC in human NCI-H23 cells at 1 uM by mass spectrometry based pull down assay; type: cell-based
[7] = molecular target: Glutamate--cysteine ligase regulatory subunit (Homo sapiens) (UniProt P48507); test: Binding affinity to GCLM in human NCI-H358 cells at 1 uM by mass spectrometry based pull down assay; type: cell-based
[8] = molecular target: Importin subunit alpha-1 (Homo sapiens) (UniProt P52292); test: Binding affinity to KPNA2 in human NCI-H358 cells at 1 uM by mass spectrometry based pull down assay; type: cell-based
Agrin (Homo sapiens) = Agrin (Homo sapiens) (UniProt O00468); test: Binding affinity to AGRN in human NCI-H358 cells at 1 uM by mass spectrometry based pull down assay; type: cell-based; method in brief: as §2
[9] = molecular target: T1, 80S Ribosome (Homo sapiens) (UniProt P08865+P42677+P62753+P15880+P23396+P61247+P62701+P22090+P46782+P62081+P62241+P46781+P46783+P62280+P25398+P62277+P62263+P62841+P62244+P62249+P08708+P62269+P39019+P60866+P63220+P62266+P62847+P62851+P62854+P62979+P62857+P62273+P62861+P39023+P36578+P46777+Q02878+P18124+P62424+P62917+P32969+P27635+P62906+P62913+P30050+P26373+P40429+P50914+P61313+P18621+Q07020+Q02543+P84098+P46778+P35268+P62829+P62750+P83731+P61254+P61353+P46776+P46779+P47914+P62888+P62899+P62910+P49207+P42766+P18077+Q9Y3U8+P83881+P61927+P61513+P63173+P62891+P62945+P05388+P05386); test: Binding affinity to RPS17 in human NCI-H23 cells at 1 uM by mass spectrometry based pull down assay; type: cell-based
[10] = molecular target: T1, 80S Ribosome (Homo sapiens); test: Binding affinity to RPS12 in human NCI-H358 cells at 1 uM by mass spectrometry based pull down assay; type: cell-based
[11] = molecular target: Acidic leucine-rich nuclear phosphoprotein 32 family member A (Homo sapiens) (UniProt P39687); test: Binding affinity to ANP32A in human NCI-H358 cells at 1 uM by mass spectrometry based pull down assay; type: cell-based
[12] = molecular target: Small ribosomal subunit protein eS6 (Homo sapiens) (UniProt P62753); test: Binding affinity to RPS6 in human NCI-H23 cells at 1 uM by mass spectrometry based pull down assay; type: cell-based
Plectin (Homo sapiens) = Plectin (Homo sapiens) (UniProt Q15149); test: Binding affinity to PLEC in human NCI-H23 cells at 1 uM by mass spectrometry based pull down assay; type: cell-based
[13] = molecular target: Cysteine and glycine-rich protein 1 (Homo sapiens) (UniProt P21291); test: Binding affinity to CSRP1 in human NCI-H23 cells at 1 uM by mass spectrometry based pull down assay; type: cell-based
[14] = molecular target: GTP-binding protein Rheb (Homo sapiens) (UniProt Q15382); test: Binding affinity to RHEB in human NCI-H358 cells at 1 uM by mass spectrometry based pull down assay; type: cell-based
[15] = molecular target: Actin-related protein 3 (Homo sapiens) (UniProt P61158); test: Binding affinity to ACTR3 in human NCI-H358 cells at 1 uM by mass spectrometry based pull down assay; type: cell-based; method in brief: as §2
[16] = molecular target: Phospholipid hydroperoxide glutathione peroxidase GPX4 (Homo sapiens) (UniProt P36969); test: Binding affinity to GPX4 in human NCI-H23 cells at 1 uM by mass spectrometry based pull down assay; type: cell-based
[17] = molecular target: T2, Dual specificity mitogen-activated protein kinase kinase 3 (Homo sapiens) (UniProt P46734); test: Binding affinity to MAP2K3 in human NCI-H23 cells at 1 uM by mass spectrometry based pull down assay; type: cell-based
T2 sequence (whole entry): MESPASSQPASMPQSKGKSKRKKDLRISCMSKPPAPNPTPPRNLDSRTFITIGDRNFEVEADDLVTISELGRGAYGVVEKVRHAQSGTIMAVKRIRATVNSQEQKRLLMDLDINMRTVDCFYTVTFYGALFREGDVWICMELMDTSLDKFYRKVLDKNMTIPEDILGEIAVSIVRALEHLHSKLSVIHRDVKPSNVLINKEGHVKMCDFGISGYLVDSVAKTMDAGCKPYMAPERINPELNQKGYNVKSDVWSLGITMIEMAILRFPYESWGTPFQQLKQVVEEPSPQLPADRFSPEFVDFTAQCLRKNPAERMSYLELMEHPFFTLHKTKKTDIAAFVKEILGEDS

[18] = molecular target: HCLS1-associated protein X-1 (Homo sapiens) (UniProt O00165); test: Binding affinity to HAX1 in human NCI-H23 cells at 1 uM by mass spectrometry based pull down assay; type: cell-based
[19] = molecular target: Actin-related protein 2/3 complex subunit 2 (Homo sapiens) (UniProt O15144); test: Binding affinity to ARPC2 in human NCI-H358 cells at 1 uM by mass spectrometry based pull down assay; type: cell-based
[20] = molecular target: Serine/threonine-protein kinase MARK1 (Homo sapiens) (UniProt Q9P0L2); test: Inhibition of MARK1 in human SKCO1 cells at 1 uM after 4 hrs using biotin labeled EVAVKIIDK probe by mass-spectrometric analysis relative to control; type: cell-based
Chain of Serine/threonine-protein kinase MARK1 (Homo sapiens) (Q9P0L2 whole entry, looked up): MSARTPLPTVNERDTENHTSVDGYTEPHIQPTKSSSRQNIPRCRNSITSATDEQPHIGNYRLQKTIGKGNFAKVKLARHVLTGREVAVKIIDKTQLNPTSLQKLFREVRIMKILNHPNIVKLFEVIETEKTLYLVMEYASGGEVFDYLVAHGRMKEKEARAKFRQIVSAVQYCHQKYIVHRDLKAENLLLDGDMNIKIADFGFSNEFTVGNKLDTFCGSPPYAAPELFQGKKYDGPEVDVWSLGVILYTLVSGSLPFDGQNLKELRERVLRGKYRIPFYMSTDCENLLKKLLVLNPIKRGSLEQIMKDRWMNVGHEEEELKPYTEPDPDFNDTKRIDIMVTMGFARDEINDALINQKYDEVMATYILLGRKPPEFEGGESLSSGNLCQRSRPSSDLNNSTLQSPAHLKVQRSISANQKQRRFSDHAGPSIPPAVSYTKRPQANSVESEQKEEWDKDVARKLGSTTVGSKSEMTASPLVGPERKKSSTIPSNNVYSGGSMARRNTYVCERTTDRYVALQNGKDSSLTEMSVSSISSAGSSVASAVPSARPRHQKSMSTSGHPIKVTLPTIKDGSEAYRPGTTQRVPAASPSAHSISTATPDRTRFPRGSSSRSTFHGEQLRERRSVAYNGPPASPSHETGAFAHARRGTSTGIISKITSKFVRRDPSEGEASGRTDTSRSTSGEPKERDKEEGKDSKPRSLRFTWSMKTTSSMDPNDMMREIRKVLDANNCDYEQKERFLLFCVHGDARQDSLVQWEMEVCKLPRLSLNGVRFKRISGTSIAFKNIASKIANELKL

Chain of Cysteine and glycine-rich protein 1 (Homo sapiens) (P21291 whole entry): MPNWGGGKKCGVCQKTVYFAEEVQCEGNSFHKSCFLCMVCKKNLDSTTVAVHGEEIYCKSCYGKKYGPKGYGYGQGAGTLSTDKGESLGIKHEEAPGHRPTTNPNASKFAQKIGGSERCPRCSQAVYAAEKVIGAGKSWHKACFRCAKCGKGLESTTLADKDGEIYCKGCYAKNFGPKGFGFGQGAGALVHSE
Chain of Phosphatidylinositol 3-kinase catalytic subunit type 3 (Homo sapiens) (Q8NEB9 whole entry): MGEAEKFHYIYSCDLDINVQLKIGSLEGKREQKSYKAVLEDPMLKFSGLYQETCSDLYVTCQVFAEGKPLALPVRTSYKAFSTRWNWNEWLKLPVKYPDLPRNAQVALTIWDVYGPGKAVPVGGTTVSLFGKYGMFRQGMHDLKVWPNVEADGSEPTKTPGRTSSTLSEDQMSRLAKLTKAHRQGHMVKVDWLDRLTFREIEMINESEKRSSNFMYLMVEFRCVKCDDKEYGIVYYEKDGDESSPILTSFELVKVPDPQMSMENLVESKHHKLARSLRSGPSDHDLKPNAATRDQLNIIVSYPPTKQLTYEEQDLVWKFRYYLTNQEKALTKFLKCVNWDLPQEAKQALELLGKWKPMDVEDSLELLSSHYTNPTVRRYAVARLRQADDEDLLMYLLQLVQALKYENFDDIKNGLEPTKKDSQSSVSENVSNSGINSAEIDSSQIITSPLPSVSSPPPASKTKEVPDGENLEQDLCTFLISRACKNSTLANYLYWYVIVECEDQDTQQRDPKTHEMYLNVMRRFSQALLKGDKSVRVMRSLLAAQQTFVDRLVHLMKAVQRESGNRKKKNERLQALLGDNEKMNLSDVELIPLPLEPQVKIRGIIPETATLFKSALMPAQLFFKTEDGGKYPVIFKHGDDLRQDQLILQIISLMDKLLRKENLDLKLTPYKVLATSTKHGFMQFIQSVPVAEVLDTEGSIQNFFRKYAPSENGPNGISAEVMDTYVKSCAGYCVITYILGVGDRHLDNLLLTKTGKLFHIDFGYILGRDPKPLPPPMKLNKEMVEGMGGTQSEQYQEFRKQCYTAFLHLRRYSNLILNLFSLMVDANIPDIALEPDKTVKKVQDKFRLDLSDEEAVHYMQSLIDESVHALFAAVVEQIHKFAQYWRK
Chain of HCLS1-associated protein X-1 (Homo sapiens) (O00165 whole entry): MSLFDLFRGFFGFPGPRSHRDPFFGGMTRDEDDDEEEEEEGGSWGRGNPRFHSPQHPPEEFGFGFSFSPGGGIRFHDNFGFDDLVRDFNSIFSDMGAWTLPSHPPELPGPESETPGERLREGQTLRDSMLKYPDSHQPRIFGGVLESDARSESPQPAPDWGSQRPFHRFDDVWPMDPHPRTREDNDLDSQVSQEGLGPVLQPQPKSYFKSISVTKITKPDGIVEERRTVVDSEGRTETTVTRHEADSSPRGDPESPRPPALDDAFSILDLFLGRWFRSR
Chain of Delta-1-pyrroline-5-carboxylate synthase (Homo sapiens) (P54886 whole entry): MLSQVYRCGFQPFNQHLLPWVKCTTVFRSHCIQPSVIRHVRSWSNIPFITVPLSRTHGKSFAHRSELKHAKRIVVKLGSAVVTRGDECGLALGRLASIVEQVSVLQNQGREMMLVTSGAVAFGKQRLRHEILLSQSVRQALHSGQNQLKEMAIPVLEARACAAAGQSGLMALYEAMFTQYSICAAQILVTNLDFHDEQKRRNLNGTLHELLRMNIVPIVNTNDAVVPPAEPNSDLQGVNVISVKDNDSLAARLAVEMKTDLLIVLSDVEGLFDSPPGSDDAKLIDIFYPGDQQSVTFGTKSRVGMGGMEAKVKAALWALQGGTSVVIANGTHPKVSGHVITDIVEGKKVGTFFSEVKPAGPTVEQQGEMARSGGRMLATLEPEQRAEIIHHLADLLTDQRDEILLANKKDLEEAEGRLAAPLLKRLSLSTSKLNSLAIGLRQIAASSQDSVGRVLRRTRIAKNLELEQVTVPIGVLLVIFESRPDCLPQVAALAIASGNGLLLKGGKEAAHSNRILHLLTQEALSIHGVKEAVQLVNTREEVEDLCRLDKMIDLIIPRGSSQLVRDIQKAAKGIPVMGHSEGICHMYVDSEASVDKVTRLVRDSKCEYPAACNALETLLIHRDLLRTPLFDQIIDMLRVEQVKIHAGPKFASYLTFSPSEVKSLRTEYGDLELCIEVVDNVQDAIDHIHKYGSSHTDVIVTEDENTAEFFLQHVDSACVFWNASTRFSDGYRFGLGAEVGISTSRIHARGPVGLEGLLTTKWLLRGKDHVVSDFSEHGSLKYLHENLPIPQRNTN
Chain of Glutamate--cysteine ligase regulatory subunit (Homo sapiens) (P48507 whole entry): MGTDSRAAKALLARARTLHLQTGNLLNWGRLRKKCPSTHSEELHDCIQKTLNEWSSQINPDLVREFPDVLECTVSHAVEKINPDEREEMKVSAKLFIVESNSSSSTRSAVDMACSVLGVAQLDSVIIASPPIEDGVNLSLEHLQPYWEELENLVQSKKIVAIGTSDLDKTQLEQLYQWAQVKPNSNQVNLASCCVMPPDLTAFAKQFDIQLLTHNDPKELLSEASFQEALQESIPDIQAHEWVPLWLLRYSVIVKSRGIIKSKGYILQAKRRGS
Chain of MOB kinase activator 1B (Homo sapiens) (Q7L9L4 whole entry): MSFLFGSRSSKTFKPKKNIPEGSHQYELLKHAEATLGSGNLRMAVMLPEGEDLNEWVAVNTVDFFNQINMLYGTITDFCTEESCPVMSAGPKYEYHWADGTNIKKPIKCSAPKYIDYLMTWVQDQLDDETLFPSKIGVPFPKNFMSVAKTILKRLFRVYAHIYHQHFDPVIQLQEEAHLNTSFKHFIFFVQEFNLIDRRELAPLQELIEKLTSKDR
Chain of Acidic leucine-rich nuclear phosphoprotein 32 family member A (Homo sapiens) (P39687 whole entry): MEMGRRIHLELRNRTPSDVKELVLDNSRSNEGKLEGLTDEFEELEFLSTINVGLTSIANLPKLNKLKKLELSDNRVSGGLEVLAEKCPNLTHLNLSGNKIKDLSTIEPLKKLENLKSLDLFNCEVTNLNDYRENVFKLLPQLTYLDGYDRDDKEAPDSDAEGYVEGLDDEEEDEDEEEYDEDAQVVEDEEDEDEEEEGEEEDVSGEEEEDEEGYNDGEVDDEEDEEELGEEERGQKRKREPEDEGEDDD
Chain of Phospholipid hydroperoxide glutathione peroxidase GPX4 (Homo sapiens) (P36969 whole entry): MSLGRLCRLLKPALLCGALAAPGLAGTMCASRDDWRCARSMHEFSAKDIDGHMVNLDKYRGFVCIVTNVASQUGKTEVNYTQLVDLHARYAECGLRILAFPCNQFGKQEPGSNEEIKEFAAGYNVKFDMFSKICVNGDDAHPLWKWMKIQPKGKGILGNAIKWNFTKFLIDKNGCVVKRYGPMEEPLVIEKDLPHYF
Chain of Glutamate--cysteine ligase catalytic subunit (Homo sapiens) (P48506 whole entry): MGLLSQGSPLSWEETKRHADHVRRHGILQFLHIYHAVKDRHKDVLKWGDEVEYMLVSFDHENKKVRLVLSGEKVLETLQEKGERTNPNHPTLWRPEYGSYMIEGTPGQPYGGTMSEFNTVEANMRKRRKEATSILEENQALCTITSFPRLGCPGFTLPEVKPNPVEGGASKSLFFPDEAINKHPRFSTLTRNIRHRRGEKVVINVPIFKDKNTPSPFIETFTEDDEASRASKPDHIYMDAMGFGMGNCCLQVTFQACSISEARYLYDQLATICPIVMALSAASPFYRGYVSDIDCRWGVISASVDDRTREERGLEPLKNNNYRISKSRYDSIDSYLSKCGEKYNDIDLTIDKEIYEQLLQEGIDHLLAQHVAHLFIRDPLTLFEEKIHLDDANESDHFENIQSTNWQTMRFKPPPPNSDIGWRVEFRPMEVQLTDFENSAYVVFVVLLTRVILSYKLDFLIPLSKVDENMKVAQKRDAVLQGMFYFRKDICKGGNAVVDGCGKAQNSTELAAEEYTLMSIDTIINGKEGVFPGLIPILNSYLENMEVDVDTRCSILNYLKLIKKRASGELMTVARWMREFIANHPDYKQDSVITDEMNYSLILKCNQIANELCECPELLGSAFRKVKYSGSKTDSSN
Chain of GTP-binding protein Rheb (Homo sapiens) (Q15382 whole entry): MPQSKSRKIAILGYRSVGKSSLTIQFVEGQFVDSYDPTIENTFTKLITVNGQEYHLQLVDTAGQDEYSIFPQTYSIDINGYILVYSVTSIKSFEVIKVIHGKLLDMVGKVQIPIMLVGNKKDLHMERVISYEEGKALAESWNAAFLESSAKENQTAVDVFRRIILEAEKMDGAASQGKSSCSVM

Structure (SMILES): COc1cc(O)c2c(c1)/C=C/C[C@H](O)[C@H](O)C(=O)/C=C\C[C@H](C)OC2=O
- Activity [1]: 0.75%
- Activity [2]: 8.6%

- Activity [3]: Active
- Activity [4]: Active
- Activity [5]: Active
- Activity [6]: Active
- Activity [7]: Active
- Activity [8]: Active
- Activity (Agrin (Homo sapiens)): Active
- Activity [9]: Active
- Activity [10]: Active
- Activity [11]: Active
- Activity [12]: Active
- Activity (Plectin (Homo sapiens)): Active
- Activity [13]: Active
- Activity [14]: Active
- Activity [15]: Active
- Activity [16]: Active
- Activity [17]: Active
- Activity [18]: Active
- Activity [19]: Active
Structure (SMILES): C=CC(=O)Nc1ccccc1Nc1nc(Nc2ccc(N3CCN(CCOCCOCCOCCNC(=O)CCCC[C@@H]4SC[C@@H]5NC(=O)N[C@@H]54)CC3)cc2)ncc1Cl

Structure (SMILES): C=CC(=O)Nc1ccccc1Nc1nc(Nc2ccc(N3CCN(C)CC3)cc2)ncc1Cl
- inhibition [20]: -5.7%
